Activity calls are given as the source filed them. The calls are words filed in the database; no cut-off is given here.
Key:
Lactuca sativa [1] = assay: Phytotoxicity against Lactuca sativa cv. Burpee's Iceberg (lettuce) assessed as reduction in chlorophyll content compound treated at 100 uM in darkness after 7 days followed by exposure to white light by spectrophotometry; format: functional, organism-based
Summary of the method: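 Seedlings were treated in wells with 1% acetone final and kept in foil-wrapped darkness at 26 °C for 7 days. They then received 5 min of white light (80 µmol s⁻¹ m⁻² PAR) and were returned to darkness for 1 h. Ten cotyledon pairs were weighed and extracted in DMSO in the dark. Chlorophyll was read at 645/663 nm and compared with the solvent control.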

Lactuca sativa [2] = assay: Phytotoxicity against Lactuca sativa cv. Burpee's Iceberg (lettuce) assessed as reduction in chlorophyll content at 100 uM after 7 days by spectrophotometry; format: functional, organism-based
Summary of the method: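 Seeds grown in 24-well plates in water with 3% acetone, at 26 °C under continuous light (173 µmol s⁻¹ m⁻²) for 7 days. Cotyledons from three plants per well were weighed and extracted in 2 mL DMSO at 60 °C for 2 h, then diluted with 1 mL more DMSO. A645 and A663 were read and converted to total chlorophyll (20.2A645 + 8.02A663). Values were normalized to cotyledon weight.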

Lemna aequinoctialis [3] = assay: Phytotoxicity against Lemna paucicostata assessed as growth inhibition at 100 uM after 4 to 5 days; format: functional, organism-based
Summary of the method: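 Hoagland medium at pH 5.5 was filter-sterilized in 6-well plates, with compound added in acetone or EtOH (1% final). Two three-frond colonies from 4- to 5-day-old stock cultures were placed per well. Total frond area was recorded by image analysis from day 0 to day 7.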

Allium cepa [4] = assay: Phytotoxicity against Allium cepa (onion) assessed as inhibition of mitosis in root tips at 100 uM measured on day 7 of compound treatment by microscopy; format: functional, organism-based
Summary of the method: (§1)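 Ten surface-sterilized onion seeds were placed on filter paper in 6-cm dishes with 1 mL of water containing compound (final 0.05% acetone). Controls received water or acetone/water. Dishes were kept at 25 °C under a 16 h photoperiod at 173 µmol s⁻¹ m⁻². On day 7, root tips were fixed (HOAc/EtOH 1:3), hydrolyzed in 5 N HCl for 1 h, and Feulgen-stained with Schiff's reagent for 45 min. At least 1000 cells per slide were scored at 40×.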

Lemna aequinoctialis [5] = assay: Phytotoxicity against Lemna paucicostata assessed as tissue degradation at 250 uM after 4 to 5 days; format: functional, organism-based
Agrostis stolonifera = assay: Phytotoxicity against Agrostis stolonifera assessed as mortality at 333 uM after 12 days; format: functional, organism-based
Summary of the method: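 Seeds (10 mg) per well of 24-well plates in 250 µL water containing 3% acetone as final concentration; solvent-only controls. Plates were sealed and incubated at 26 °C under continuous light at 173 µmol s⁻¹ m⁻². Concentrations tested were 10, 33, 100 and 333 µM. Phytotoxicity was scored visually against untreated controls.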

Lactuca sativa [6] = assay: Phytotoxicity against Lactuca sativa cv. Burpee's Iceberg (lettuce) assessed as reduction in radical length at 10 uM after 7 days by spectrophotometry relative to control; format: functional; parameters: scale not given: the % may be the effect or the level left
Summary of the method: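 Lettuce seeds were set in multiwell plates with test material supplied from acetone in DDI water (3% acetone final). Controls received acetone and water only. Plates were sealed and kept at 26 °C under continuous light at 173 µmol s⁻¹ m⁻² for 7 days. Root lengths, together with plant weight and chlorophyll content, were compared against untreated controls.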

Lactuca sativa [7] = assay: Phytotoxicity against Lactuca sativa cv. Burpee's Iceberg (lettuce) assessed as blunt root tips at 10 uM after 7 days by spectrophotometry relative to control; format: functional, organism-based
Allium cepa [8] = assay: Phytotoxicity against Allium cepa (onion) assessed as accumulation of cells at metaphase in root tips at 33 uM measured on day 7 of compound treatment by microscopy; format: functional, organism-based; summary of the method: as §1
Lactuca sativa [9] = assay: Phytotoxicity against Lactuca sativa cv. Burpee's Iceberg (lettuce) assessed as unbranched root tips at 10 uM after 7 days by spectrophotometry relative to control; format: functional, organism-based
Allium cepa [10] = assay: Phytotoxicity against Allium cepa (onion) assessed as accumulation of cells at prophase in root tips at 33 uM measured on day 7 of compound treatment by microscopy; format: functional, organism-based; summary of the method: as §1

## Cn1c(-c2ccc3c(c2)OCO3)cc(=O)c2ccccc21
Lactuca sativa [1]
  Activity: inactive
Lactuca sativa [2]
  Activity: Active
Lemna aequinoctialis [3]
  growth inhibition (GI): Active
Allium cepa [4]
  inhibition: Active
Lemna aequinoctialis [5]
  Activity: Active
Agrostis stolonifera
  Activity: Active

## COc1c2occc2cc2ccc(=O)oc12 [METHOXSALEN]
Lactuca sativa [1]
  Activity: inactive
Lactuca sativa [6]
  Activity: 39%
Lactuca sativa [2]
  Activity: Active
Allium cepa [4]
  inhibition: Active
Lactuca sativa [7]
  Activity: Active
Allium cepa [8]
  Activity: Active
Lactuca sativa [9]
  Activity: Active
Allium cepa [10]
  Activity: Active
Agrostis stolonifera
  Activity: Active

## COc1c2ccoc2cc2oc(=O)ccc12
Lactuca sativa [6]
  Activity: inactive
Allium cepa [4]
  inhibition: Active
Lactuca sativa [7]
  Activity: inactive
Lactuca sativa [9]
  Activity: inactive
Agrostis stolonifera
  Activity: Active
